Assay results reported in ChEMBL document CHEMBL4610116, “Salicylanilide Analog Minimizes Relapse of Clostridioides difficile Infection in Mice” (J Med Chem, 2020).
≈ marks a conversion by molar mass, not a printed value. Calls of active or inactive are those of the source. No cut-off for these calls is given here.

How the values were obtained:
[1] = system: Clostridioides difficile; experiment: Antimicrobial activity against Clostridioides difficile CD10463 incubated for 20 to 24 hrs by broth microdilution method; assay type: functional
Outline: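 Broth microdilution in pre-reduced BHIS using two-fold serial dilutions and ~5 × 10⁵ cfu/mL inoculum. Incubated 20–24 h at 37°C, anaerobic (8% H₂, 8% CO₂, 84% N₂). MIC read by the Lambert-Pearson method; duplicates.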

[2] = system: Clostridioides difficile; experiment: (§1) Suppression of relapse of Clostridioides difficile 630 infection in cefoperazone-treated C57BL/6J mouse model of recurrent Clostridioides difficile 630 infection assessed as reduction in body weight loss at 0.4 mg/ml, po for 5 days from day 4 to 9 after infection with spores and measured on day 3; assay type: functional, organism-based
Outline: (§2)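 Cefoperazone 0.5 mg/ml in drinking water for 5 days, then 2-day washout, in 5-week-old male and female C57BL/6J mice. Oral gavage of 10⁵ C. difficile 630 spores on day 0. Vancomycin 0.4 mg/mL given in drinking water ad libitum on days 4–9. Body weight recorded daily and clinical signs watched for 14 days; n=6 per group.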

[3] = system: Clostridioides difficile; experiment: as §1, with “in microbial load (total vegetative cells plus spores)” for “in body weight loss”, “day 7” for “day 3”; assay type: functional, organism-based
Outline: (§3)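 Strain 630 spore challenge (10⁵, gavage) of cefoperazone-treated mice; vancomycin 0.4 mg/mL in drinking water on days 4–9. Feces diluted 1:10 in PBS and settled anaerobically 30 min. Ten-fold dilutions plated on TCCFA, incubated anaerobically at 37°C for 24 h. Result is CFU/g feces of total vegetative cells plus spores from unheated samples. Mixed-effect model with Tukey post test.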

[4] = system: Clostridioides difficile; experiment: as §1, with “day 3 after drug cessation” for “day 3”; assay type: functional, organism-based; outline: as §2
[5] = system: Clostridioides difficile; experiment: as §1, with “reduction in microbial load in feces (total vegetative cells plus spores) at 0.4” for “reduction in body weight loss at 0.4”, “day 3 after drug cessation” for “day 3”; assay type: functional, organism-based; outline: as §3
[6] = system: Clostridioides difficile; experiment: Suppression of relapse of Clostridioides difficile 630 infection in cefoperazone-treated C57BL/6J mouse model of recurrent Clostridioides difficile 630 infection assessed as reduction in weight loss at 0.4 mg/ml, po for 5 days from day 4 to 9 after infection with spores and measured on day 14; assay type: functional; design: scale not given: the % may be the effect or the level left; outline: as §2
[7] = system: Clostridioides difficile; experiment: (§4) Suppression of relapse of Clostridioides difficile 630 infection in cefoperazone-treated C57BL/6J mouse model of recurrent Clostridioides difficile 630 infection assessed as reduction in clinical illness at 0.4 mg/ml, po for 5 days from day 4 to 9 after infection with spores measured on day day 14; assay type: functional, organism-based; outline: as §2
[8] = system: Clostridioides difficile; experiment: as §4, with “histopathological summary scores” for “clinical illness”; assay type: functional, organism-based
[9] = system: Clostridioides difficile; experiment: as §4, with “group-Bacteroidaceae level” for “clinical illness”; assay type: functional, organism-based
Outline: (§5)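 Infection model: cefoperazone 0.5 mg/ml in drinking water for 5 days, 2-day washout, then 10⁵ strain 630 spores by gavage. Vancomycin 0.4 mg/mL in drinking water, days 4–9. Cecal tissue snips taken at day 14 necropsy; gut bacterial community profiled by 16S rRNA gene sequencing on Illumina MiSeq. n=6 per group.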

[10] = system: Clostridioides difficile; experiment: as §4, with “group-Proteobacteria level” for “clinical illness”; assay type: functional, organism-based; outline: as §5

N#Cc1cc(NC(=O)c2cc(Cl)cc(Cl)c2O)ccc1Oc1ccc(Cl)cc1
MIC [1]: 0.37 µM (≈ 0.16 µg/mL)

O=C(Nc1cc([N+](=O)[O-])c(Oc2ccc(Cl)cc2)c([N+](=O)[O-])c1)c1cc(Cl)cc(Cl)c1O
MIC [1]: > 2 µM

O=C(Nc1ccc(Oc2ccc(Cl)cc2)cc1I)c1cc(Cl)cc(Cl)c1O
MIC [1]: 0.17 µM (≈ 0.0909 µg/mL)

O=C(Nc1ccc(Oc2ccc(Cl)cc2)c(Br)c1)c1cc(Cl)cc(Cl)c1O
MIC [1]: 0.1 µM (≈ 0.0488 µg/mL)

COc1cc(Oc2ccc(Cl)cc2)ccc1NC(=O)c1cc(Cl)cc(Cl)c1O
MIC [1]: 3.6 µM (≈ 1.58 µg/mL)

O=C(Nc1ccc(Oc2ccc(Cl)cc2)cc1Br)c1cc(Cl)cc(Cl)c1O
MIC [1]: 0.18 µM (≈ 0.0878 µg/mL)

O=C(Nc1ccc(Oc2ccc(Cl)cc2)c(I)c1)c1cc(Cl)cc(Cl)c1O
MIC [1]: 0.6 µM (≈ 0.321 µg/mL)

O=C(Nc1ccc(Oc2ccc(Cl)cc2)c(F)c1)c1cc(Cl)cc(Cl)c1O
MIC [1]: 0.135 µM (≈ 0.0576 µg/mL)

CN[C@H](CC(C)C)C(=O)N[C@H]1C(=O)N[C@@H](CC(N)=O)C(=O)N[C@H]2C(=O)N[C@H]3C(=O)N[C@H](C(=O)N[C@H](C(=O)O)c4cc(O)cc(O)c4-c4cc3ccc4O)[C@H](O)c3ccc(c(Cl)c3)Oc3cc2cc(c3O[C@@H]2O[C@H](CO)[C@@H](O)[C@H](O)[C@H]2O[C@H]2C[C@](C)(N)[C@H](O)[C@H](C)O2)Oc2ccc(cc2Cl)[C@H]1O [VANCOMYCIN]
MIC [1]: 2.1 µM (≈ 3.04 µg/mL)
Activity [2]: Active
Activity [3]: Active
Activity [4]: inactive
Activity [5]: inactive
Activity [6]: 10 - 26%
Activity [7]: inactive
Activity [8]: inactive
Activity [9]: inactive
Activity [10]: inactive

O=C(Nc1cc(I)c(Oc2ccc(Cl)cc2)c(I)c1)c1cc(Cl)cc(Cl)c1O
MIC [1]: 0.075 µM (≈ 0.0495 µg/mL)

O=C(Nc1ccc(Oc2ccc(Cl)cc2)cc1)c1cc(Cl)cc(Cl)c1O
MIC [1]: 1.4 µM (≈ 0.572 µg/mL)

O=C(Nc1ccc(Oc2ccc(Cl)cc2)c(Cl)c1)c1cc(Cl)cc(Cl)c1O
MIC [1]: 0.11 µM (≈ 0.0487 µg/mL)

COc1cc(NC(=O)c2cc(Cl)cc(Cl)c2O)ccc1Oc1ccc(Cl)cc1
MIC [1]: 2.6 µM (≈ 1.14 µg/mL)
